# Compounds with a hit are over-represented: about 1.9% of the library has one in this group of screens.
# NPY Y2 blocker: antagonists of human neuropeptide Y receptor Y2 | P49146 | NPY-Y2 expressing cells, antagonist mode | inhibition, % at 2.7 µM | 140,000 tested, 0.99% active | AID 793; in the data active = inhibition above about 17%
# Target sequence (P49146 whole entry, looked up): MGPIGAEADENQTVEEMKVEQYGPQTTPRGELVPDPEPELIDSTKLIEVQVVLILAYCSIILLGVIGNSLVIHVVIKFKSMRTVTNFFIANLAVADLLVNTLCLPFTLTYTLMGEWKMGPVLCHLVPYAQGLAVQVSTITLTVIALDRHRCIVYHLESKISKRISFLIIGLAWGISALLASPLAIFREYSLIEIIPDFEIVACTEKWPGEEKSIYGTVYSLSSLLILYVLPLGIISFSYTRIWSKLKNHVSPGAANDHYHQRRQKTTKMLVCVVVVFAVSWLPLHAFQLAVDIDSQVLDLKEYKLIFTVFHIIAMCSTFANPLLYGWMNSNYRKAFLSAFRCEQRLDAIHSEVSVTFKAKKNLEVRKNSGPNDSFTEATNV
# NPY1 pot ag: human NPY-Y1 potentiation or agonism, primary screen | activation, % at 3.6 µM | P25929 | 220,000 tested, 0.37% active | NPY-Y1 expressing cells, potentiator/agonist activation; in the data active = activation above about 33%, passing the limit was not always enough;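 also: cells stimulated with NPY at EC10 then isoproterenol at EC100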
# NPY-Y2 PAM-ag: human NPY-Y2 potentiation or agonism, primary screen; P49146; cells expressing NPY-Y2, potentiator/agonist read-out; activation, % at 3.6 µM; 220,000 tested, 0.45% active; in the data active = activation above about 27%;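 also: cells stimulated with NPY near EC25 plus isoproterenol at EC100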
# NPY Y1 blocker: antagonists of human neuropeptide Y receptor Y1 | P25929 | inhibition, % at 3.6 µM | HEK293-CNG Y1 cells, membrane potential fluorescence; NPY at EC95, then isoproterenol | 200,000 tested, 1% active;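 active = inhibition above the campaign mean inhibition of all tested compounds plus 3 SD, cut at about 20% in these data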
#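 Material: HEK293 cells with Y1 receptor plus CNG channel; times: compound incubation 1 h at room temperature, readout 45 min post-stimulation; signal: fluorescence, membrane potential probe; read-out basis: fluorescence ratio normalized to % inhibition between controls; benchmarks: full-block control isoproterenol-only wells, zero-block control NPY plus isoproterenol wells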
# Hits are given with their value; i = inactive; nt = no result given.
SMILES,NPY Y2 blocker,NPY1 pot ag,NPY-Y2 PAM-ag,NPY Y1 blocker
Nc1ncnc2c1ncn2[C@@H]1O[C@H](CO)[C@@H](O)[C@H]1O,i,i,i,i
COc1ccc(CNCc2cccc(Oc3ccccc3)c2)cc1,nt,i,i,21
CCOC(=O)N1CCN(C(=O)CSCC(=O)Nc2nc(-c3ccc(OC)cc3)cs2)CC1,i,i,i,i
COc1ccc(CN(CCC(c2ccc(F)cc2)C2CCOC(C)(C)C2)C(=O)c2ccco2)cc1 (stereo not given),20,i,i,22
COC(=O)c1ccsc1NC(=O)CN1CCN(Cc2ccc3c(c2)OCO3)CC1,i,i,i,i
O=C(CCS(=O)(=O)c1ccc(Br)cc1)Nc1ccc(Br)cc1F,i,i,i,i
O=C(NC1CCCCC1)C(c1ccccc1)N(Cc1ccco1)C(=O)Cn1cnc2ccccc21 (stereo not given),55,i,i,78
COCC1CCCN(Cc2cn(-c3ccccc3)nc2-c2ccc3c(c2)OCO3)C1 (stereo not given),nt,65,96,i
CCCNC(=O)N1CCN(Cc2ccco2)CC1,nt,i,i,i
Cc1cc(=O)[nH]c(-c2cccnc2)n1,nt,i,i,i
Nc1nc(-c2ccccc2)c(N=Nc2cccnc2)s1,nt,65,57,i
CC(=O)c1ccc(NC(=S)NCc2ccc(Cl)cc2Cl)cc1,nt,i,i,i
O=C(CSc1nc2ccccc2n1CCc1ccccc1)c1ccc(O)c(O)c1,nt,i,i,i
CN1C=CC=C/C1=C1\SC(=S)N(C2CCCCC2)C1=O,i,114,106,i
CCn1c(=O)cc(SCC(=O)N2CCN(c3ccccn3)CC2)c2ccccc21,i,i,i,i
OC(c1cc(C(F)(F)F)nc2c(Cl)cc(Cl)cc12)C1CCCCN1 (stereo not given),nt,66.5,62.2,nt
COc1ccc(CNC(=O)C2CC(c3ccc(F)cc3)=NO2)cc1 (stereo not given),i,i,i,i
CCOC(=O)c1cnc2ccc(OCC)cc2c1N(C)Cc1ccccc1,35,i,i,31
CC(=O)c1c(C)nc2ccc(Br)cc2c1-c1ccccc1,nt,i,i,21.7
N#CCc1ccc(NC(=O)Nc2cccc(Cl)c2)cc1,i,37,i,i
Cc1ccc(-c2nc(C#N)c(NCc3cccc4c3OCO4)o2)cc1,21.5,i,i,28.4
CC(=O)N(Cc1ccccc1)Cc1cn(CCC#N)nc1-c1cccc([N+](=O)[O-])c1,nt,i,i,i
O=C(Nc1cccc(Cl)c1)OCc1cn(-c2ccccc2)nn1,nt,i,i,21
Nc1c(C(O)(C(F)(F)F)C(F)(F)F)cc(C(O)(C(F)(F)F)C(F)(F)F)c2ccccc12,i,48.4,77.3,i
Cc1nnsc1-c1nnc(SCC(=O)c2ccccc2)n1C1CC1,nt,i,i,nt
SMILES,NPY Y2 blocker,NPY1 pot ag,NPY-Y2 PAM-ag,NPY Y1 blocker
CCOC(=O)C(=CNNc1cccc(Cl)c1)C(=O)OCC,nt,62,54,nt
CCCNC(=O)c1sc2c(c1C(=O)Nc1ccccn1)CCCC2,nt,i,i,21
CC(C)c1ccc(NC(=S)NNC(=O)c2cccs2)cc1,nt,i,i,i
Cn1nc(C(F)(F)F)c(-c2ccc(Br)cc2)c1NC(=O)Nc1ccc(F)cc1F,nt,108,99,nt
Cc1cccc(CCNS(=O)(=O)c2ccc(S(=O)(=O)N3CCC(C)CC3)cc2)c1,i,i,i,22.0
COc1cccc(/C=C/C(=O)OCC(=O)Nc2cccc(S(=O)(=O)N3CCOCC3)c2)c1OC,nt,i,i,i
Cc1ccccc1C1CC(c2ccccc2)Nc2ncnn21 (stereo not given),i,i,i,i
COc1ccc(Nc2ncnc3scc(-c4ccc(OC)cc4)c23)cc1,32,i,i,21
Cc1cccc(OCC(O)Cn2c(=N)n(Cc3ccccc3)c3ccccc32)c1 (stereo not given),nt,i,i,nt
Cc1ccccc1-n1c(C)nnc1SCC(=O)N1CCc2ccccc2C1,i,i,i,i
Cc1c(N(C)C)nc2ccccc2c1N,i,i,i,i
Cc1[nH]c2ccccc2c1C(=O)CSc1nc2ccccc2c(=O)n1-c1ccccc1F,nt,i,i,i
Cc1cc(Cl)nc(-n2nc(C)cc2C)n1,nt,i,i,nt
COC(=O)c1c(NC(=O)CN2CCN(Cc3ccc4c(c3)OCO4)CC2)sc(C)c1C,38,i,i,48
COc1ccccc1-c1noc(-c2ccccc2C(=O)Nc2ccccc2)n1,24,i,i,23
COc1ccc(C(=O)NNC(=O)CN2CCC(n3nnc4cc(F)ccc43)CC2)cc1,i,i,i,i
O=C(NC1CCCCC1)C(c1ccco1)N(Cc1cccs1)C(=O)Cn1nnc2ccccc21 (stereo not given),42,i,i,51
CCN(CC)S(=O)(=O)c1ccc(C)c(NC(=O)c2cc(C)oc2C)c1,nt,i,i,20

# Source: PubChem BioAssay (The Scripps Research Institute Molecular Screening Center)
